ChEMBL document CHEMBL1145544, “Probing distal regions of the A2B adenosine receptor by quantitative structure-activity relationship modeling of known and novel agonists” (J Med Chem, 2008)

What was measured:
Adenosine receptor A2a [1] = molecular target: T1, Adenosine receptor A2a (Homo sapiens, UniProt P29274); assay: Displacement of [3H]CGS-21680 from human adenosine A2A receptor expressed in HEK293 cells; assay type: cell-based
Adenosine receptor A2b = molecular target: T2, Adenosine receptor A2b (Homo sapiens, UniProt P29275); assay: Agonist activity at human adenosine A2B receptor expressed in CHO cells assessed as stimulation of adenylate cyclase; assay type: functional, cell-based
T2 sequence (P29275 whole entry): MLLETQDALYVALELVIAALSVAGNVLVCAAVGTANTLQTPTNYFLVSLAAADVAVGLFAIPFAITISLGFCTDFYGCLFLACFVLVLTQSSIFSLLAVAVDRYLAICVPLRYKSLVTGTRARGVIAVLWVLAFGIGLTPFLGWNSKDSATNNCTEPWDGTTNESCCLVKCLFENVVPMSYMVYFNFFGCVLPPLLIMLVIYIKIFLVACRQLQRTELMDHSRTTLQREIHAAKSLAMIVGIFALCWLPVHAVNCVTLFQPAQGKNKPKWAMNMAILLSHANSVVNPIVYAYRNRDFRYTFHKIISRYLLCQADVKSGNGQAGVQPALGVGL
Procedure, shortened: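 Stably transfected CHO cells; cAMP accumulation quantified by enzyme immunoassay kit per manufacturer's manual; EC50 derived.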

[2] = molecular target: T3, Adenosine receptor A2b (Homo sapiens) (UniProt P29275); assay: Agonist activity human adenosine A2B receptor expressed in CHO cells assessed as stimulation of adenylate cyclase relative to NECA; assay type: functional, cell-based
T3 sequence (whole entry): T2 sequence (P29275 whole entry)
Procedure, shortened: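 Stably transfected CHO cells; cAMP accumulation by enzyme immunoassay kit. Relative potency computed as pEC50(compound) minus pEC50(NECA) determined in the same publication.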

Adenosine receptor A1 = molecular target: T4, Adenosine receptor A1 (Homo sapiens, UniProt P30542); assay: Displacement of [3H]CCPA from human adenosine A1 receptor expressed in CHO cells; assay type: cell-based
T4 sequence (P30542 whole entry): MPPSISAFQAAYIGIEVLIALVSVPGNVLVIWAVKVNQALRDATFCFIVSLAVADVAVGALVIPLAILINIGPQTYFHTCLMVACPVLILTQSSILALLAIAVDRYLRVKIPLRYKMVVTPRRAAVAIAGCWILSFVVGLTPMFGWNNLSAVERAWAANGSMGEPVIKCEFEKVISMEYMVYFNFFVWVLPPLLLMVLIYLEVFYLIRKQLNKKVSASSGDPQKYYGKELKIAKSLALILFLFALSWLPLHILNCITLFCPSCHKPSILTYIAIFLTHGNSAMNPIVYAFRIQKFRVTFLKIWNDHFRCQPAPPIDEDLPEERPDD

Adenosine receptor A2a [3] = molecular target: T1, Adenosine receptor A2a; assay: Displacement of [3H]CGS-21680 from human adenosine A2A receptor expressed in HEK293 cells at 10 uM; assay type: cell-based
Procedure, shortened: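 HEK293 membranes expressing receptor; [3H]CGS21680 final 10 nM in 50 mM Tris-HCl pH 7.4, 10 mM MgCl2, 1 h at 25 °C; nonspecific defined by 10 μM NECA; filtration, scintillation counting; percent displacement recorded at single 10 μM concentration.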

[4] = molecular target: T5, Adenosine receptor A1 (Homo sapiens) (UniProt P30542); assay: Displacement of [3H]CCPA from human adenosine A1 receptor expressed in CHO cells at 10 uM; assay type: cell-based
T5 sequence (whole entry): T4 sequence (P30542 whole entry)
Procedure, shortened: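 CHO membranes expressing receptor; [3H]CCPA final 1.0 nM, Tris-HCl 50 mM pH 7.4 with 10 mM MgCl2, 1 h at 25 °C; nonspecific with 10 μM NECA; filtration and scintillation counting; percent displacement at single 10 μM test concentration.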

T1 sequence (P29274 whole entry): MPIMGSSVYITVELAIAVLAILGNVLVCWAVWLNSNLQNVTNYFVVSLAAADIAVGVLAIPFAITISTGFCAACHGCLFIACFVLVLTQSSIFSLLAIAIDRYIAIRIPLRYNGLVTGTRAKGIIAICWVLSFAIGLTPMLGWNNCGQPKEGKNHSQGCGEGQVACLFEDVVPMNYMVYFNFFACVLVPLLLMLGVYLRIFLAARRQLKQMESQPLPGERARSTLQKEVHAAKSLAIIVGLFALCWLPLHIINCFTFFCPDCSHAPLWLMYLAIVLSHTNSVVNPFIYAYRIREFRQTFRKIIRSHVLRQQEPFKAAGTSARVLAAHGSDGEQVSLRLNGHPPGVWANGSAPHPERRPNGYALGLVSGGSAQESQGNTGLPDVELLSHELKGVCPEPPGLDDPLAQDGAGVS

Structure (SMILES)	Activity [2]	other results
O=C(COc1ccc(Nc2nc(OCCc3c[nH]c4cc(Br)ccc34)nc3c2ncn3[C@@H]2O[C@H](CO)[C@@H](O)[C@H]2O)cc1)Nc1ccccc1	-0.0092	Ki (Adenosine receptor A2a [1]): 1150 nM; EC50 (Adenosine receptor A2b): 143 nM; Ki (Adenosine receptor A1): 370 nM
NNc1nc(OCCc2c[nH]c3cc(Br)ccc23)nc2c1ncn2[C@@H]1O[C@H](CO)[C@@H](O)[C@H]1O	-0.0944	Ki (Adenosine receptor A2a [1]): 2050 nM; EC50 (Adenosine receptor A2b): 174 nM; Ki (Adenosine receptor A1): 350 nM
O=C(COc1ccc(Nc2nc(OCCc3c[nH]c4cc(Br)ccc34)nc3c2ncn3[C@@H]2O[C@H](CO)[C@@H](O)[C@H]2O)cc1)N1CCCC1	-0.838	Activity (Adenosine receptor A2a [3]): 46%; EC50 (Adenosine receptor A2b): 965 nM; Ki (Adenosine receptor A1): 420 nM
O=C(NNc1nc(OCCc2c[nH]c3cc(Br)ccc23)nc2c1ncn2[C@@H]1O[C@H](CO)[C@@H](O)[C@H]1O)c1ccco1	-0.315	Activity (Adenosine receptor A2a [3]): 40%; Activity [4]: 29%; EC50 (Adenosine receptor A2b): 289 nM
CCNC(=O)[C@H]1O[C@@H](n2cnc3c(Nc4ccc(OCC(=O)Nc5ccc(N6CCOCC6)cc5)cc4)ncnc32)[C@H](O)[C@@H]1O	0.287	
CCNC(=O)[C@H]1O[C@@H](n2cnc3c(Nc4ccc(OCC(=O)Nc5ccc(F)cc5)cc4)ncnc32)[C@H](O)[C@@H]1O	1.01	
CNc1nc(C#CCCCc2ccccc2)nc2c1ncn2[C@@H]1O[C@H](CO)[C@@H](O)[C@H]1O	-1.62	
OC[C@H]1O[C@@H](n2cnc3c(Nc4ccccc4)ncnc32)[C@H](O)[C@@H]1O	-1.31	
CCNC(=O)[C@H]1O[C@@H](n2cnc3c(Nc4ccc(OCC(=O)Nc5ccc(Cl)cc5)cc4)ncnc32)[C@H](O)[C@@H]1O	1.1	
CCNC(=O)[C@H]1O[C@@H](n2cnc3c(Nc4ccc(OCC(=O)Nc5ccc6c(c5)OCO6)cc4)ncnc32)[C@H](O)[C@@H]1O	0.64	
Nc1nc(OCCc2cccc3ccccc23)nc2c1ncn2[C@@H]1O[C@H](CO)[C@@H](O)[C@H]1O	-1.01	
CCNC(=O)[C@H]1O[C@@H](n2cnc3c(Nc4ccc(OCC(=O)Nc5ccc(C(C)(C)C)cc5)cc4)ncnc32)[C@H](O)[C@@H]1O	0.976	
CCNC(=O)[C@H]1O[C@@H](n2cnc3c(Nc4ccc(OCC(=O)Nc5ccncc5)cc4)ncnc32)[C@H](O)[C@@H]1O	0.681	
Nc1nc(C#C[C@H](O)c2ccccc2)nc2c1ncn2[C@@H]1O[C@H](CO)[C@@H](O)[C@H]1O	-0.412	
Nc1nc(OCCc2c[nH]c3ccc(Cl)cc23)nc2c1ncn2[C@@H]1O[C@H](CO)[C@@H](O)[C@H]1O	-1.19	
CC(C)Nc1nc(C#C[C@@H](O)c2ccccc2)nc2c1ncn2[C@@H]1O[C@H](CO)[C@@H](O)[C@H]1O	0.398	
CCNC(=O)[C@H]1O[C@@H](n2cnc3c(Nc4ccc(OCC(=O)Nc5ccc(OC)c(OC)c5)cc4)ncnc32)[C@H](O)[C@@H]1O	0.533	
CC(C)(C)OC(=O)C1CCCN1C[C@@H](O)[C@H](Cc1ccccc1)NC(=O)[C@H](CC(N)=O)NC(=O)OCc1ccccc1 (stereo partly specified)	-0.405	
OC[C@H]1O[C@@H](n2cnc3c(NCc4ccccc4)ncnc32)[C@H](O)[C@@H]1O	-1.49	
